# Results reported in ChEMBL document CHEMBL2046427, “Nonhematotoxic naphthalene diimide modified by polyamine: synthesis and biological evaluation” (J Med Chem, 2012).
# pIC50: −log10 of the molar value. Calls of active or inactive are those of the source. The rule behind the calls is not given here.
# Experiments:
# [1] = system: HCT-116; test: Cytotoxicity against human HCT116 cells after 48 hrs by MTT assay; format: functional, cell-based; conditions: HCT-116, 48 h
# Outline: (§1)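 MTT conversion assay at 37 °C, 5% CO₂. […] Inhibition relative to untreated cells as 100%; IC50 by linear regression, mean of three independent experiments.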
# [2] = system: Mus musculus; test: Toxicity in mouse H22 cells bearing Kunming mouse assessed as change in thymus index number at 5 mg/kg, iv administered for 7 days measured on day 8 relative to vehicle treated control; format: organism-based; design: dose 5 mg/kg, route intravenous; conditions: in vivo, 168 h
# Outline: (§2)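 Tumour-bearing mice (10 per group) dosed iv for 7 consecutive days, killed on day 8; spleen and thymus removed and weighed. Organ index (%) = (organ weight/body weight) × 100, compared with saline-treated controls.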
# [3] = system: Mus musculus; test: Toxicity in mouse H22 cells bearing Kunming mouse assessed as change in spleen index number at 5 mg/kg, iv administered for 7 days measured on day 8 relative to vehicle treated control; format: organism-based; design: dose 5 mg/kg, route intravenous; conditions: in vivo, 168 h; outline: as §2
# [4] = system: MDA-MB-231; test: Cytotoxicity against human MDA-MB-231 cells after 48 hrs by MTT assay; format: functional, cell-based; conditions: MDA-MB-231, 48 h; outline: as §1
# [5] = system: HepG2; test: Cytotoxicity against human HepG2 cells assessed as acruement in lysosomal mass/pH after 48 hrs by fluorescence-based high-content screening assay; format: functional, cell-based
# Outline: (§3)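 HepG2 seeded 5 × 10³/well; after 12 h treated at 1, 5, 10, 15 and 30 μM for 48 h. Multiparameter cytotoxicity kit staining imaged by high-content screening: Hoechst 33342 for nuclear morphology, permeability dye (green nuclei) for membrane integrity, mitochondrial potential dye, and a weak-base dye for lysosomal mass/pH.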
# [6] = system: Mus musculus; test: Toxicity in mouse H22 cells bearing Kunming mouse assessed pathological changes in kidney at 5 mg/kg, iv administered for 7 days measured on day 8 by hematoxylin and eosin staining relative to vehicle treated control; format: organism-based; design: dose 5 mg/kg, route intravenous; conditions: in vivo, 168 h
# Outline: (§4)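 Tumour-bearing mice dosed iv for 7 consecutive days, killed on day 8; heart, liver, kidney, brain, lung and spleen removed, fixed in 10% formaldehyde 24 h, paraffin-embedded, sectioned and H&E stained for histopathological change versus saline controls.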
# [7] = system: H22; test: Antitumor activity against mouse H22 cells xenografted in Kunming mouse assessed as median survival time at 5 […], iv administered 24 hrs post-tumor injection for 7 days relative to vehicle treated control; format: functional
# Outline: (§5)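 Kunming mice bearing H22 cells; iv (caudal vein) dosing or physiologic saline control started 24 h after inoculation and given for 7 consecutive days. Median survival time recorded per group; activity judged as increase in lifespan versus saline control.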
# [8] = system: HepG2; test: Cytotoxicity against human HepG2 cells assessed as cell nuclear shrinkage after 48 hrs by Hoechst 33342-based fluorescence-based high-content screening assay; format: functional; outline: as §3
# [9] = system: Mus musculus; test: Toxicity in mouse H22 cells bearing Kunming mouse assessed pathological changes in heart at 5 mg/kg, iv administered for 7 days measured on day 8 by hematoxylin and eosin staining relative to vehicle treated control; format: organism-based; design: dose 5 mg/kg, route intravenous; conditions: in vivo, 168 h; outline: as §4
# [10] = system: Mus musculus; test: Toxicity in mouse H22 cells bearing Kunming mouse assessed pathological changes in lung at 5 mg/kg, iv administered for 7 days measured on day 8 by hematoxylin and eosin staining relative to vehicle treated control; format: organism-based; design: dose 5 mg/kg, route intravenous; conditions: in vivo, 168 h; outline: as §4
# [11] = system: H22; test: Antimetastatic activity against mouse H22 cells xenografted in Kunming mouse assessed as tumor weight at 5 mg/kg, iv administered on day 11 post-tumor injection for 7 days measured on day 18 (reference value: 0.34 +/- 0.15 g); format: functional
# [12] = system: Mus musculus; test: Toxicity in mouse H22 cells bearing Kunming mouse assessed pathological changes in brain at 5 mg/kg, iv administered for 7 days measured on day 8 by hematoxylin and eosin staining relative to vehicle treated control; format: organism-based; design: dose 5 mg/kg, route intravenous; conditions: in vivo, 168 h; outline: as §4
# [13] = system: Mus musculus; test: Hematotoxicity in mouse H22 cells bearing Kunming mouse assessed as decrease in bone marrow cell numbers at 5 mg/kg, iv administered for 7 days measured on day 8 relative to vehicle treated control; format: organism-based; design: dose 5 mg/kg, route intravenous; conditions: in vivo, 168 h
# Outline: (§6)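 Tumour-bearing mice (10 per group) dosed iv for 7 consecutive days; killed on day 8. Blood and bone marrow collected; platelet, RBC, WBC and bone marrow cell counts determined with a Coulter counter. Mean SD versus saline control; Student's t test or ANOVA with q test.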
# [14] = system: Mus musculus; test: Toxicity in mouse H22 cells bearing Kunming mouse assessed pathological changes in liver at 5 mg/kg, iv administered for 7 days measured on day 8 by hematoxylin and eosin staining relative to vehicle treated control; format: organism-based; design: dose 5 mg/kg, route intravenous; conditions: in vivo, 168 h; outline: as §4
# [15] = system: H22; test: Antitumor activity against mouse H22 cells xenografted in Kunming mouse assessed as median survival time at 5 […], iv administered 24 hrs post-tumor injection for 7 days (reference value: 12.7 +/- 2.5 days); format: functional; outline: as §5
# [16] = system: Mus musculus; test: Toxicity in mouse H22 cells bearing Kunming mouse assessed pathological changes in spleen at 5 mg/kg, iv administered for 7 days measured on day 8 by hematoxylin and eosin staining relative to vehicle treated control; format: organism-based; design: dose 5 mg/kg, route intravenous; conditions: in vivo, 168 h; outline: as §4
# [17] = system: HepG2; test: Cytotoxicity against human HepG2 cells after 48 hrs by MTT assay; format: functional, cell-based; conditions: HepG2, 48 h; outline: as §1
# [18] = system: HepG2; test: Cytotoxicity against human HepG2 cells assessed as mitochondrial permeability augmentation after 48 hrs by fluorescence-based high-content screening assay; format: functional, cell-based; outline: as §3
# [19] = system: Mus musculus; test: Toxicity in mouse H22 cells bearing Kunming mouse assessed as decrease in white blood cells number at 5 mg/kg, iv administered for 7 days measured on day 8 relative to vehicle treated control; format: organism-based; design: dose 5 mg/kg, route intravenous; conditions: in vivo, 168 h; outline: as §6
# [20] = system: H22; test: Antitumor activity against mouse H22 cells xenografted in Kunming mouse assessed as tumor growth inhibition at 5 mg/kg, iv administered on day 8 post-tumor injection for 7 days measured on day 16 relative to vehicle treated control; format: functional; conditions: read-out: GI
# Outline: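 Male Kunming mice, 5 weeks, 18−22 g, injected sc with 2 × 10⁶ H22 cells. From day 8, randomized groups got caudal vein injection (0.2 or 5 mg/kg, or physiologic saline) for 7 consecutive days. On day 16 tumours excised and weighed; inhibitory rate (%) = [(A − B)/A] × 100 using mean tumour weights of control (A) and treated (B). Tumours formalin-fixed, H&E-stained.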
# [21] = system: Mus musculus; test: Toxicity in mouse H22 cells bearing Kunming mouse assessed as weight loss at 5 mg/kg, iv administered for 7 days measured on day 8 relative to vehicle treated control; format: organism-based; design: dose 5 mg/kg, route intravenous; conditions: in vivo, 168 h
# Outline: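 Body weight monitored in tumour-bearing mice during 7 consecutive days of iv dosing (10 per group), as a sign of dose-limiting toxicity versus saline-treated controls; mice killed on day 8.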
# [22] = system: Mus musculus; test: Toxicity in mouse H22 cells bearing Kunming mouse assessed as decrease in red blood cells number at 5 mg/kg, iv administered for 7 days measured on day 8 relative to vehicle treated control; format: organism-based; design: dose 5 mg/kg, route intravenous; conditions: in vivo, 168 h; outline: as §6
# [23] = system: H22; test: Antimetastatic activity against mouse H22 cells xenografted in Kunming mouse assessed as decrease in lung metastases nodus number at 5 mg/kg, iv administered on day 11 post-tumor injection for 7 days measured on day 18 by hematoxylin and eosin staining relative to vehicle treated control; format: functional, organism-based; design: dose 5 mg/kg
# [24] = system: HepG2; test: Cytotoxicity against human HepG2 cells assessed as decrease in mitochondrial membrane potential after 48 hrs by fluorescence-based high-content screening assay; format: functional, cell-based; outline: as §3
# [25] = system: H22; test: Antimetastatic activity against mouse H22 cells xenografted in Kunming mouse assessed as decrease in lung metastasis focuses number at 5 mg/kg, iv administered on day 11 post-tumor injection for 7 days measured on day 18 by hematoxylin and eosin staining relative to vehicle treated control; format: functional, organism-based; design: dose 5 mg/kg
# [26] = system: H22; test: Antitumor activity against mouse H22 cells xenografted in Kunming mouse assessed as decrease in cell survival at 5 mg/kg, iv administered on day 8 post-tumor injection for 7 days measured on day 16 relative to vehicle treated control; format: functional, organism-based; design: dose 5 mg/kg
# [27] = system: K562; test: Cytotoxicity against human K562 cells after 48 hrs by MTT assay; format: functional, cell-based; conditions: K562, 48 h; outline: as §1
# [28] = system: Mus musculus; test: Toxicity in mouse H22 cells bearing Kunming mouse assessed as decrease in platelet number at 5 mg/kg, iv administered for 7 days measured on day 8 relative to vehicle treated control; format: organism-based; design: dose 5 mg/kg, route intravenous; conditions: in vivo, 168 h; outline: as §6
# [29] = system: HepG2; test: Cytotoxicity against human HepG2 cells assessed as mitochondrial permeability augmentation at 1 to 30 uM after 48 hrs by fluorescence-based high-content screening assay; format: functional, cell-based; outline: as §3
# [30] = system: HepG2; test: Cytotoxicity against human HepG2 cells assessed as decrease in mitochondrial membrane potential at 1 to 30 uM after 48 hrs by fluorescence-based high-content screening assay; format: functional, cell-based; outline: as §3
# [31] = system: HepG2; test: Cytotoxicity against human HepG2 cells assessed as acruement in lysosomal mass/pH at 1 to 30 uM after 48 hrs by fluorescence-based high-content screening assay; format: functional, cell-based; outline: as §3
# [32] = system: HepG2; test: Cytotoxicity against human HepG2 cells assessed as cell nuclear shrinkage at 1 to 30 uM after 48 hrs by Hoechst 33342-based fluorescence-based high-content screening assay; format: functional; outline: as §3
smiles,measurement,setting,value
CN(C)CCN1C(=O)c2cccc3cc(N)cc(c23)C1=O [AMONAFIDE],pIC50,[1],4.49
same,Activity,[2],Toxic
same,Activity,[3],Toxic
same,pIC50,[4],4.38
same,Activity,[5],Dose-dependent effect
same,Activity,[6],Non-toxic
same,Ratio,[7],1.5
same,Activity,[8],Dose-dependent effect
same,Activity,[9],Non-toxic
same,Activity,[10],Non-toxic
same,Activity,[11],0.29 g
same,Activity,[12],Non-toxic
same,Activity,[13],Toxic
same,Activity,[14],Non-toxic
same,MST,[15],18.9 days
same,Activity,[16],Non-toxic
same,pIC50,[17],4.44
same,Activity,[18],Dose-dependent effect
same,Activity,[19],Toxic
same,inhibition in vivo at 5 mg/kg,[20],44.7%
same,Activity,[21],Toxic
same,Activity,[22],Toxic
same,Activity,[23],Active
same,Activity,[24],Dose-dependent effect
same,Activity,[25],Active
same,Activity,[26],Active
same,pIC50,[27],4.50
same,Activity,[28],Toxic
NCCCCNCCCCN1C(=O)c2cccc3c(-c4ccccc4)ccc(c23)C1=O,pIC50,[4],4.72
same,pIC50,[17],4.77
same,pIC50,[27],4.84
NCCCNCCCNCCCN1C(=O)c2ccc(-c3ccc4c(c3)C(=O)N(CCCNCCCNCCCN)C4=O)cc2C1=O,pIC50,[1],< 4.30
same,pIC50,[4],< 4.30
same,pIC50,[17],< 4.30
NCCCCNCCCCNCCCCN1C(=O)c2ccc(-c3ccc4c(c3)C(=O)N(CCCCNCCCCNCCCCN)C4=O)cc2C1=O,pIC50,[1],< 4.30
same,Activity,[29],inactive
same,pIC50,[4],< 4.30
same,pIC50,[17],< 4.30
same,Activity,[30],inactive
same,Activity,[31],inactive
same,Activity,[32],inactive
CN(C)CCN1C(=O)c2cccc3c(-c4ccccc4)ccc(c23)C1=O,pIC50,[4],4.41
same,Activity,[5],Dose-dependent effect
same,Activity,[8],Dose-dependent effect
same,pIC50,[17],4.43
same,Activity,[18],Dose-dependent effect
same,Activity,[24],Dose-dependent effect
same,pIC50,[27],< 4.30
NCCCCNCCCCNCCCCN1C(=O)c2cccc3c(-c4ccccc4)ccc(c23)C1=O,pIC50,[4],4.72
same,pIC50,[17],4.49
same,pIC50,[27],4.85
NCCCNCCCNCCCN1C(=O)c2ccc3c4c(ccc(c24)C1=O)C(=O)N(CCCNCCCNCCCN)C3=O,pIC50,[4],4.74
same,pIC50,[17],4.31
same,pIC50,[27],4.67
